Measurements gathered from unrelated publications.
Each line is one published result; the experiments were not run side by side.
SLC18A2: Synaptic vesicular amine transporter (SLC18A2, Homo sapiens, UniProt Q05940)
LATS1: Serine/threonine-protein kinase LATS1 (LATS1, Homo sapiens, UniProt O95835)
CA1: Carbonic anhydrase 1 (CA1, Homo sapiens, UniProt P00915)
ADRA2A: Alpha-2A adrenergic receptor (ADRA2A, Homo sapiens, UniProt P08913)

`Cc1ccccc1N1CCN(CCc2nnc3n2CCCC3)CC1` gave an IC50 of 566 nM (SLC18A2; transporter uptake; inhibitor).
`CC1CNCCC1(O)c1ccc(-c2ccnc3[nH]cc(F)c23)cc1` (centres unmarked) has an IC50 of 9.8 nM (LATS1; enzyme activity; inhibitor; radiometric).
`CN(C)CCC(c1ccccc1)c1ccccn1` (centres unmarked) has an IC50 of 20400 nM (CA1; enzyme activity; inhibitor; absorbance; pH 7.4).
With `O=C(Nc1c[nH]nc1-c1nc2cc(CN3CCOCC3)ccc2[nH]1)NC1CC1` the IC50 was 73 nM (LATS1; enzyme activity; inhibitor; radiometric).
The Ki of `Cc1cc(Oc2ncccc2CN2CCN(c3ccc(C(F)(F)F)cn3)CC2)ccc1-c1c(C)c(=O)[nH]c(=O)n1C` is reported as 1280 nM (ADRA2A; ligand displacement; radioligand).
`O=C(CCCN1CCC(O)(c2ccc(Br)cc2)CC1)c1ccc(F)cc1` gave an IC50 of 92 nM (SLC18A2; transporter uptake; inhibitor).
For `Cc1cc(Oc2ncccc2CN2CCN(c3cccc4ccccc34)CC2)ccc1-c1c(C)c(=O)[nH]c(=O)n1C`, the Ki was 186 nM (ADRA2A; ligand displacement; radioligand).
`O=c1n(CCCN2CCN(c3cccc(Cl)c3)CC2)nc2ccccn12` gave an IC50 of 2780 nM (SLC18A2; transporter uptake; inhibitor).
The IC50 of `CC(C)(C(=O)O)c1ccc(C(O)CCCN2CCC(C(O)(c3ccccc3)c3ccccc3)CC2)cc1` (centres unmarked) is reported as 19300 nM (CA1; enzyme activity; inhibitor; absorbance; pH 7.4).
The IC50 of `COc1cc2nc(N(C)CCCNC(=O)C3CCCO3)nc(N)c2cc1OC` (centres unmarked) is reported as 249 nM (SLC18A2; transporter uptake; inhibitor).
With `Cc1ccc(N2CCN(Cc3cccnc3Oc3ccc(-c4c(C)c(=O)[nH]c(=O)n4C)c(C)c3)CC2)cc1C` the Ki was 546 nM (ADRA2A; ligand displacement; radioligand).
`Cc1cc(C#CC2(O)CCCCC2)cc2c1cc(C(=O)O)n2-c1ccccc1` gave a Kd of 3500 nM (Microphthalmia-associated transcription factor (Homo sapiens, UniProt O75030); binding; ITC).
With `Cc1cc(-c2ccnc3[nH]cc(F)c23)cc(F)c1[C@@]1(O)[C@H](C)CN(C(=O)CN)C[C@@H]1C` the Kd was 0.9 nM (LATS1; binding; TR-FRET).
`Cc1cc(Oc2ncccc2CN2CCN(c3ccc(F)cc3F)CC2)ccc1-c1c(C)c(=O)[nH]c(=O)n1C` has a Ki of 326 nM (ADRA2A; ligand displacement; radioligand).
